This is an account of results in ChEMBL document CHEMBL1135836, “Cyclodextrin-derived host molecules as reversal agents for the neuromuscular blocker rocuronium bromide: synthesis and structure-activity relationships” (J Med Chem, 2002).

Assay type in all cases: functional
Assay [1] concerns Cavia porcellus. The assay can be described thus: In vivo reversal activity versus ~90% block by rocuronium in guinea pig. In a few lines:
(§1)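 Male Dunkin-Hartley guinea pigs (600-900 g), anaesthetized ip with pentobarbitone 10 mg/kg plus urethane 1000 mg/kg, tracheotomized and ventilated. Continuous iv rocuronium infusion (~10 nmol kg-1 min-1) was raised to a steady 85-90% block. Increasing iv doses of agent were given cumulatively. ED50 = 50% recovery versus preblock twitch, by regression. Mean ± SEM of at least two experiments, or one.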

For assay [2], the system named is Cavia porcellus. The assay can be described thus: In vivo reversal activity versus ~90% block by rocuronium in guinea pig, expressed as % maximum reversal at 1018 umol/kg conc. The essentials: as §1
Assay [3] is filed under the species Mus musculus. In words: In vitro reversal activity versus ~90% block by rocuronium in isolated mouse hemidiaphragm, expressed as % of maximum reversal at a conc. of 360 uM.
For assay [4], the species on record is Mus musculus. In words: In vitro reversal activity versus ~90% block by rocuronium in isolated mouse hemidiaphragm, expressed as effective conc.
For assay [5], the system named is Cavia porcellus. In words: In vivo reversal activity versus ~90% block by rocuronium in guinea pig, expressed as % of maximum reversal at 1.7 umol/kg conc. In a few lines: as §1
The species entered for assay [6] is Mus musculus. In words: In vitro reversal activity versus ~90% block by rocuronium in isolated mouse hemidiaphragm, expressed as % of maximum reversal at 7.2 uM conc.
Assay [7] has as its system Cavia porcellus. In words: In vivo reversal activity versus ~90% block by rocuronium in guinea pig, expressed as % of maximum reversal at 0.2 umol/kg conc. The essentials: as §1
The species entered for assay [8] is Mus musculus. The assay can be described thus: In vitro reversal activity versus ~90% block by rocuronium in isolated mouse hemidiaphragm, expressed as % of maximum reversal at 3.6 uM conc.
Assay [9] concerns Cavia porcellus. In words: In vivo reversal activity versus ~90% block by rocuronium in guinea pig, expressed as % of maximum reversal at 47umol/kg conc. In a few lines: (§2)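 Male Dunkin-Hartley guinea pigs (600-900 g) anaesthetized ip with pentobarbitone 10 mg/kg plus urethane 1000 mg/kg, tracheotomized and artificially ventilated. Continuous iv rocuronium bromide infusion (~10 nmol kg-1 min-1) raised until steady-state twitch block of 85-90%. Increasing single iv doses of reversal agent given by a separate catheter. Max reversal is peak twitch recovery versus preblock height at highest dose tested; means ± SEM, n ≥ 2 or single experiment.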

Assay [10] is filed under the species Mus musculus. The assay can be described thus: In vitro reversal activity versus ~90% block by rocuronium in isolated mouse hemidiaphragm, expressed as % of maximum reversal at 144 uM conc.
Assay [11] deals with Cavia porcellus. In words: In vivo reversal activity versus ~90% block by rocuronium in guinea pig, expressed as % of maximum reversal at 33.1 umol/kg conc. The essentials:
as §2

The species entered for assay [12] is Mus musculus. The assay can be described thus: In vitro reversal activity versus ~90% block by rocuronium in isolated mouse hemidiaphragm, expressed as % of maximum reversal at 10.8uM conc.
In assay [13] the test system is Cavia porcellus. The assay can be described thus: In vivo reversal activity versus ~90% block by rocuronium in guinea pig, expressed as % of maximum reversal at 11 umol/kg conc. In a few lines:
as §1

The species entered for assay [14] is Mus musculus. The assay can be described thus: In vitro reversal activity versus ~90% block by rocuronium in isolated mouse hemidiaphragm, expressed as % of maximum reversal at 252 uM conc.
The species named for assay [15] is Mus musculus. The assay can be described thus: In vitro reversal activity versus ~90% block by rocuronium in isolated mouse hemidiaphragm, expressed as % of maximum reversal at 16.2 uM conc.
Assay [16] deals with Cavia porcellus. The assay can be described thus: In vivo reversal activity versus ~90% block by rocuronium in guinea pig, expressed as % of maximum reversal at 2.1 umol/kg conc. In a few lines:
as §2

Assay [17] relates to Cavia porcellus. The assay can be described thus: In vivo reversal activity versus ~90% block by rocuronium in guinea pig, expressed as % of maximum reversal at 1.6 umol/kg conc. The essentials:
as §1

The species entered for assay [18] is Mus musculus. In words: In vitro reversal activity versus ~90% block by rocuronium in isolated mouse hemidiaphragm, expressed as % of maximum reversal at 2.9 uM conc.
In assay [19] the test system is Felis catus. The assay can be described thus: Percent of maximum change in BP in anesthetized cat (dosed with standard combination of neostigmin (24.3 umol/kg) + atropine 15 umol/kg).
Assay [20] deals with Felis catus. In words: Percent increase in contraction of nictitating membrane in anesthetized cat (dosed with standard combination of neostigmin (24.3 umol/kg) + atropine 15 umol/kg).
For assay [21], the system named is Felis catus. The assay can be described thus: Percent of maximum change of HR in anesthetized cat (dosed with standard combination of neostigmin (24.3 umol/kg) + atropine 15 umol/kg).
Assay [22] relates to Felis catus. In words: Percent of maximum change of decrease in HR (bpm) by vagal stimulation in anesthetized cat (dosed with standard combination of neostigmin (24.3 umol/kg) + atropine 15 umol/kg).
Assay [23] has as its system Cavia porcellus. In words: In vivo reversal activity versus ~90% block by rocuronium in guinea pig, expressed as % of maximum reversal at 9.6 […] conc. The essentials: as §2

On to `OCC1O[C@@H]2O[C@@H]3C(CO)O[C@H](O[C@@H]4C(CO)O[C@H](O[C@@H]5C(CO)O[C@H](O[C@@H]6C(CO)O[C@H](O[C@@H]7C(CO)O[C@H](O[C@H]1C(O)C2O)C(O)C7O)C(O)C6O)C(O)C5O)C(O)C4O)C(O)C3O` (stereo not given in full), for which the ED50 in the assay on Cavia porcellus [1] stood at 1580 µmol/kg. The results for the Max reversal in the assay with Cavia porcellus [2] and in the assay listed under Mus musculus [3] were 6.4% and 9.7%, respectively. Moreover, in the assay filed under Mus musculus [4], the EC50 was greater than 360 µM.

In the case of `O=S(=O)([O-])CSCC1O[C@@H]2O[C@@H]3C(CSCS(=O)(=O)[O-])O[C@H](O[C@@H]4C(CSCS(=O)(=O)[O-])O[C@H](O[C@@H]5C(CSCS(=O)(=O)[O-])O[C@H](O[C@@H]6C(CSCS(=O)(=O)[O-])O[C@H](O[C@@H]7C(CSCS(=O)(=O)[O-])O[C@H](O[C@@H]8C(CSCS(=O)(=O)[O-])O[C@H](O[C@@H]9C(CSCS(=O)(=O)[O-])O[C@H](O[C@H]1C(O)C2O)C(O)C9O)C(O)C8O)C(O)C7O)C(O)C6O)C(O)C5O)C(O)C4O)C(O)C3O.[Na+].[Na+].[Na+].[Na+].[Na+].[Na+].[Na+].[Na+]` (stereo not given in full), in the assay on Cavia porcellus [1], the 50% effective dose (ED50) was determined as 0.06 µmol/kg. The Max reversal was 106.5% in the assay with Cavia porcellus [5] and 101.4% in the assay listed under Mus musculus [6]. In the assay listed under Mus musculus [4], the EC50 amounted to 0.36 µM.

Turning to `O=S(=O)([O-])CCCSCC1O[C@@H]2O[C@@H]3C(CSCCCS(=O)(=O)[O-])O[C@H](O[C@@H]4C(CSCCCS(=O)(=O)[O-])O[C@H](O[C@@H]5C(CSCCCS(=O)(=O)[O-])O[C@H](O[C@@H]6C(CSCCCS(=O)(=O)[O-])O[C@H](O[C@@H]7C(CSCCCS(=O)(=O)[O-])O[C@H](O[C@@H]8C(CSCCCS(=O)(=O)[O-])O[C@H](O[C@@H]9C(CSCCCS(=O)(=O)[O-])O[C@H](O[C@H]1C(O)C2O)C(O)C9O)C(O)C8O)C(O)C7O)C(O)C6O)C(O)C5O)C(O)C4O)C(O)C3O.[Na+].[Na+].[Na+].[Na+].[Na+].[Na+].[Na+].[Na+]` (stereo not given in full), the 50% effective dose (ED50) with Cavia porcellus [1] is 0.07 µmol/kg. The Max reversal in the assay with Cavia porcellus [7] is 98.6%; in the assay filed under Mus musculus [8], 99.3%. Also, in the assay filed under Mus musculus [4], the EC50 came to 1.8 µM.

For the compound `OCC1O[C@@H]2O[C@@H]3C(CO)O[C@H](O[C@@H]4C(CO)O[C@H](O[C@@H]5C(CO)O[C@H](O[C@@H]6C(CO)O[C@H](O[C@@H]7C(CO)O[C@H](O[C@@H]8C(CO)O[C@H](O[C@@H]9C(CO)O[C@H](O[C@H]1C(O)C2O)C(O)C9O)C(O)C8O)C(O)C7O)C(O)C6O)C(O)C5O)C(O)C4O)C(O)C3O` (stereo not given in full), the ED50 in the assay on Cavia porcellus [1] was 4 µmol/kg. The values for the Max reversal in the assay on Cavia porcellus [9] and in the assay filed under Mus musculus [10] were 104.7% and 94.1%, respectively. The concentration for a half-maximal effect (EC50) in the assay filed under Mus musculus [4] amounted to 34.6 µM.

On to `NC(=O)CCCSCC1O[C@@H]2O[C@@H]3C(CSCCCC(N)=O)O[C@H](O[C@@H]4C(CSCCCC(N)=O)O[C@H](O[C@@H]5C(CSCCCC(N)=O)O[C@H](O[C@@H]6C(CSCCCC(N)=O)O[C@H](O[C@@H]7C(CSCCCC(N)=O)O[C@H](O[C@@H]8C(CSCCCC(N)=O)O[C@H](O[C@@H]9C(CSCCCC(N)=O)O[C@H](O[C@H]1C(O)C2O)C(O)C9O)C(O)C8O)C(O)C7O)C(O)C6O)C(O)C5O)C(O)C4O)C(O)C3O` (stereo not given in full), for which the 50% effective dose (ED50) with Cavia porcellus [1] is 0.58 µmol/kg. Moreover, the Max reversal is listed as 94.2% with Cavia porcellus [11] and 85.4% in the assay listed under Mus musculus [12]. For the same compound, in the assay listed under Mus musculus [4], the EC50 was 5 µM.

In the case of `O=C([O-])c1ccccc1SCC1O[C@@H]2O[C@@H]3C(CO)O[C@H](O[C@@H]4C(CO)O[C@H](O[C@@H]5C(CO)O[C@H](O[C@@H]6C(CO)O[C@H](O[C@@H]7C(CO)O[C@H](O[C@@H]8C(CO)O[C@H](O[C@@H]9C(CO)O[C@H](O[C@H]1C(O)C2O)C(O)C9O)C(O)C8O)C(O)C7O)C(O)C6O)C(O)C5O)C(O)C4O)C(O)C3O.[Na+]` (stereo not given in full), the ED50 in the assay with Cavia porcellus [1] worked out at 1.3 µmol/kg. Also, the Max reversal in the assay on Cavia porcellus [13] is reported as 93%; in the assay listed under Mus musculus [14] it was 86.3%. Further, in the assay listed under Mus musculus [4], the EC50 is 97.6 µM.

`O=C(O)CCOCCSCC1O[C@@H]2O[C@@H]3C(CSCCOCCO)O[C@H](O[C@@H]4C(CSCCOCCO)O[C@H](O[C@@H]5C(CSCCOCCO)O[C@H](O[C@@H]6C(CSCCOCCO)O[C@H](O[C@@H]7C(CSCCOCCO)O[C@H](O[C@@H]8C(CSCCOCCO)O[C@H](O[C@@H]9C(CSCCOCCO)O[C@H](O[C@H]1C(O)C2O)C(O)C9O)C(O)C8O)C(O)C7O)C(O)C6O)C(O)C5O)C(O)C4O)C(O)C3O` (stereo not given in full): in the assay with Cavia porcellus [1], the ED50 amounted to 0.47 µmol/kg. The results for the Max reversal in the assay listed under Mus musculus [15] and with Cavia porcellus [16] were 66.1% and 92.2%, respectively. Moreover, the EC50 in the assay listed under Mus musculus [4] turned out to be 9.1 µM.

For the compound `O=C([O-])Cc1ccc(SCC2O[C@@H]3O[C@@H]4C(CSc5ccc(CC(=O)[O-])cc5)O[C@H](O[C@@H]5C(CSc6ccc(CC(=O)[O-])cc6)O[C@H](O[C@@H]6C(CSc7ccc(CC(=O)[O-])cc7)O[C@H](O[C@@H]7C(CSc8ccc(CC(=O)[O-])cc8)O[C@H](O[C@@H]8C(CSc9ccc(CC(=O)[O-])cc9)O[C@H](O[C@@H]9C(CSc%10ccc(CC(=O)[O-])cc%10)O[C@H](O[C@@H]%10C(CSc%11ccc(CC(=O)[O-])cc%11)O[C@H](O[C@H]2C(O)C3O)C(O)C%10O)C(O)C9O)C(O)C8O)C(O)C7O)C(O)C6O)C(O)C5O)C(O)C4O)cc1.[Na+].[Na+].[Na+].[Na+].[Na+].[Na+].[Na+].[Na+]` (stereo not given in full), the ED50 with Cavia porcellus [1] was 0.14 µmol/kg. The figures for the Max reversal with Cavia porcellus [17] and in the assay listed under Mus musculus [18] were 103.8% and 98.9%, respectively. Also, in the assay filed under Mus musculus [4], the 50% effective concentration (EC50) stood at 1.4 µM.

Take `CN(C)C(=O)Oc1cccc([N+](C)(C)C)c1.CN1[C@@H]2CC[C@H]1C[C@H](OC(=O)C(CO)c1ccccc1)C2.[Br-]` (stereo not given in full): the BP with Felis catus [19] came to 17.7 mmHg. Also, in the assay with Felis catus [20], the Increase is listed as -7.2%. Besides, the HR in the assay on Felis catus [21] is given as -7.1 beats min-1. Also, the Decrease in the assay on Felis catus [22] was -64.8%.

For `O=C([O-])CSCC1O[C@@H]2O[C@@H]3C(CSCC(=O)[O-])O[C@H](O[C@@H]4C(CSCC(=O)[O-])O[C@H](O[C@@H]5C(CSCC(=O)[O-])O[C@@H](O[C@@H]6C(CSCC(=O)[O-])O[C@H](O[C@@H]7C(CSCC(=O)[O-])O[C@H](O[C@@H]8C(CSCC(=O)[O-])O[C@H](O[C@H]1C(O)C2O)C(O)C8O)C(O)C7O)C(O)C6O)C(O)C5O)C(O)C4O)C(O)C3O.[Na+].[Na+].[Na+].[Na+].[Na+].[Na+].[Na+]` (stereo not given in full), in the assay with Cavia porcellus [1], the 50% effective dose (ED50) is 0.93 µmol/kg. The Max reversal with Cavia porcellus [23] came out at 89.6%; in the assay filed under Mus musculus [15], 97.3%. Besides, in the assay filed under Mus musculus [4], the half-maximal effective concentration (EC50) came to 6.5 µM.

For orientation: ED50 means the dose that gives a 50% effect, or the effect in half of the subjects. For orientation: EC50 means the concentration at which the effect is half-maximal.
